# Results from ChEMBL document CHEMBL4689842, “EUbOPEN Chemogenomics Library wave 1” (2021).
# Tested on: Fibroblast
# Test: Multiplex assay against human fibroblast
# Assay type: toxicity, cell-based
# Procedure, shortened: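 Compound was added to live cells that had been stained at seeding with Hoechst33342, BioTracker Green Microtubule Cytoskeleton Dye, MitoTracker Red and Annexin V Alexa Fluor 680, and imaging followed on a CQ1 microscope at 37°C and 5% CO2. CellPathfinder machine-learning gating divided cells into Hoechst high-intensity objects or normal cells, normal cells into healthy, pyknosed or fragmented nuclei, and pyknosed cells into mitotic or apoptotic. Tubulin, mitochondrial-mass and membrane-permeability phenotypes are per cents of healthy-nucleus cells.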
# [1] = 12 h, 1 µM, compound concentration 1 uM, replicate 1
# [2] = 12 h, 1 µM, compound concentration 1 uM, replicate 2
# [3] = 12 h, 10 µM, compound concentration 10 uM, replicate 1
# [4] = 12 h, 10 µM, compound concentration 10 uM, replicate 2
# [5] = 24 h, 1 µM, compound concentration 1 uM, replicate 1
# [6] = 24 h, 1 µM, compound concentration 1 uM, replicate 2
# [7] = 24 h, 10 µM, compound concentration 10 uM, replicate 1
# [8] = 24 h, 10 µM, compound concentration 10 uM, replicate 2
# [9] = 48 h, 1 µM, compound concentration 1 uM, replicate 1
# [10] = 48 h, 1 µM, compound concentration 1 uM, replicate 2
# [11] = 48 h, 10 µM, compound concentration 10 uM, replicate 1
# [12] = 48 h, 10 µM, compound concentration 10 uM, replicate 2
compound,measurement,setting,value
Cc1cc(C)cc(-c2cnc3cc(Cl)c(-c4cccc(O)c4)cc3c2OCCCN)c1,Population Apoptotic (%),[1],44%
same,Population Fragmented Nuclei (%),[1],38%
same,Population Healthy Nuclei (%),[1],26%
same,Population Hoechst High Intensity Objects (%),[1],16%
same,Population Membrane Permeable-Phenotype (%),[1],38%
same,Population Mitochondria Different-Phenotype (%),[1],30%
same,Population Mitotic Cells (%),[1],55%
same,Population Normal (%),[1],83%
same,Population Pyknosed Nuclei (%),[1],36%
same,Population Tubulin-Different-Phenotype (%),[1],61%
same,Total Cell Count,[1],60
same,Population Fragmented Nuclei (%),[2],11%
same,Population Healthy Nuclei (%),[2],72%
same,Population Hoechst High Intensity Objects (%),[2],10%
same,Population Membrane Permeable-Phenotype (%),[2],2%
same,Population Mitochondria Different-Phenotype (%),[2],82%
same,Population Normal (%),[2],90%
same,Population Pyknosed Nuclei (%),[2],16%
same,Population Tubulin-Different-Phenotype (%),[2],56%
same,Total Cell Count,[2],68
same,Population Apoptotic (%),[3],33%
same,Population Fragmented Nuclei (%),[3],31%
same,Population Healthy Nuclei (%),[3],10%
same,Population Hoechst High Intensity Objects (%),[3],11%
same,Population Membrane Permeable-Phenotype (%),[3],53%
same,Population Mitochondria Different-Phenotype (%),[3],7%
same,Population Mitotic Cells (%),[3],66%
same,Population Normal (%),[3],88%
same,Population Pyknosed Nuclei (%),[3],57%
same,Population Tubulin-Different-Phenotype (%),[3],100%
same,Total Cell Count,[3],135
same,Population Apoptotic (%),[4],70%
same,Population Fragmented Nuclei (%),[4],16%
same,Population Healthy Nuclei (%),[4],32%
same,Population Hoechst High Intensity Objects (%),[4],8%
same,Population Membrane Permeable-Phenotype (%),[4],90%
same,Population Mitochondria Different-Phenotype (%),[4],95%
same,Population Mitotic Cells (%),[4],29%
same,Population Normal (%),[4],91%
same,Population Pyknosed Nuclei (%),[4],50%
same,Total Cell Count,[4],60
same,Population Apoptotic (%),[5],40%
same,Population Fragmented Nuclei (%),[5],54%
same,Population Healthy Nuclei (%),[5],22%
same,Population Hoechst High Intensity Objects (%),[5],21%
same,Population Membrane Permeable-Phenotype (%),[5],10%
same,Population Mitochondria Different-Phenotype (%),[5],10%
same,Population Mitotic Cells (%),[5],60%
same,Population Normal (%),[5],78%
same,Population Pyknosed Nuclei (%),[5],22%
same,Population Tubulin-Different-Phenotype (%),[5],20%
same,Total Cell Count,[5],56
same,Population Apoptotic (%),[6],62%
same,Population Fragmented Nuclei (%),[6],11%
same,Population Healthy Nuclei (%),[6],75%
same,Population Hoechst High Intensity Objects (%),[6],3%
same,Population Membrane Permeable-Phenotype (%),[6],2%
same,Population Mitochondria Different-Phenotype (%),[6],78%
same,Population Mitotic Cells (%),[6],37%
same,Population Normal (%),[6],96%
same,Population Pyknosed Nuclei (%),[6],13%
same,Population Tubulin-Different-Phenotype (%),[6],28%
same,Total Cell Count,[6],66
same,Population Apoptotic (%),[7],38%
same,Population Fragmented Nuclei (%),[7],28%
same,Population Healthy Nuclei (%),[7],16%
same,Population Hoechst High Intensity Objects (%),[7],12%
same,Population Membrane Permeable-Phenotype (%),[7],54%
same,Population Mitochondria Different-Phenotype (%),[7],4%
same,Population Mitotic Cells (%),[7],61%
same,Population Normal (%),[7],87%
same,Population Pyknosed Nuclei (%),[7],54%
same,Population Tubulin-Different-Phenotype (%),[7],90%
same,Total Cell Count,[7],149
same,Population Apoptotic (%),[8],93%
same,Population Fragmented Nuclei (%),[8],24%
same,Population Healthy Nuclei (%),[8],3%
same,Population Hoechst High Intensity Objects (%),[8],7%
same,Population Membrane Permeable-Phenotype (%),[8],50%
same,Population Mitochondria Different-Phenotype (%),[8],50%
same,Population Mitotic Cells (%),[8],6%
same,Population Normal (%),[8],92%
same,Population Pyknosed Nuclei (%),[8],72%
same,Population Tubulin-Different-Phenotype (%),[8],50%
same,Total Cell Count,[8],63
same,Population Apoptotic (%),[9],64%
same,Population Fragmented Nuclei (%),[9],37%
same,Population Healthy Nuclei (%),[9],33%
same,Population Hoechst High Intensity Objects (%),[9],20%
same,Population Membrane Permeable-Phenotype (%),[9],37%
same,Population Mitochondria Different-Phenotype (%),[9],37%
same,Population Mitotic Cells (%),[9],35%
same,Population Normal (%),[9],80%
same,Population Pyknosed Nuclei (%),[9],29%
same,Population Tubulin-Different-Phenotype (%),[9],56%
same,Total Cell Count,[9],60
same,Population Apoptotic (%),[10],75%
same,Population Fragmented Nuclei (%),[10],41%
same,Population Healthy Nuclei (%),[10],54%
same,Population Hoechst High Intensity Objects (%),[10],17%
same,Population Membrane Permeable-Phenotype (%),[10],22%
same,Population Mitochondria Different-Phenotype (%),[10],9%
same,Population Mitotic Cells (%),[10],25%
same,Population Normal (%),[10],82%
same,Population Pyknosed Nuclei (%),[10],4%
same,Population Tubulin-Different-Phenotype (%),[10],62%
same,Total Cell Count,[10],117
same,Population Apoptotic (%),[11],56%
same,Population Fragmented Nuclei (%),[11],45%
same,Population Healthy Nuclei (%),[11],28%
same,Population Hoechst High Intensity Objects (%),[11],39%
same,Population Membrane Permeable-Phenotype (%),[11],37%
same,Population Mitochondria Different-Phenotype (%),[11],7%
same,Population Mitotic Cells (%),[11],44%
same,Population Normal (%),[11],60%
same,Population Pyknosed Nuclei (%),[11],26%
same,Population Tubulin-Different-Phenotype (%),[11],81%
same,Total Cell Count,[11],157
same,Population Apoptotic (%),[12],93%
same,Population Fragmented Nuclei (%),[12],39%
same,Population Healthy Nuclei (%),[12],43%
same,Population Hoechst High Intensity Objects (%),[12],31%
same,Population Membrane Permeable-Phenotype (%),[12],12%
same,Population Mitochondria Different-Phenotype (%),[12],82%
same,Population Mitotic Cells (%),[12],6%
same,Population Normal (%),[12],68%
same,Population Pyknosed Nuclei (%),[12],16%
same,Population Tubulin-Different-Phenotype (%),[12],92%
same,Total Cell Count,[12],129
Cc1[nH]c(/C=C2\C(=O)Nc3ccc(S(=O)(=O)N(C)c4cccc(Cl)c4)cc32)c(C)c1C(=O)N1CCN(C)CC1,Population Apoptotic (%),[1],64%
same,Population Fragmented Nuclei (%),[1],25%
same,Population Healthy Nuclei (%),[1],51%
same,Population Hoechst High Intensity Objects (%),[1],8%
same,Population Membrane Permeable-Phenotype (%),[1],40%
same,Population Mitochondria Different-Phenotype (%),[1],6%
same,Population Mitotic Cells (%),[1],35%
same,Population Normal (%),[1],91%
same,Population Pyknosed Nuclei (%),[1],22%
same,Population Tubulin-Different-Phenotype (%),[1],43%
same,Total Cell Count,[1],68
same,Population Apoptotic (%),[2],100%
same,Population Fragmented Nuclei (%),[2],16%
same,Population Healthy Nuclei (%),[2],77%
same,Population Hoechst High Intensity Objects (%),[2],12%
same,Population Membrane Permeable-Phenotype (%),[2],12%
same,Population Mitochondria Different-Phenotype (%),[2],42%
same,Population Mitotic Cells (%),[2],0%
same,Population Normal (%),[2],87%
same,Population Pyknosed Nuclei (%),[2],6%
same,Population Tubulin-Different-Phenotype (%),[2],68%
same,Total Cell Count,[2],90
same,Population Apoptotic (%),[3],61%
same,Population Fragmented Nuclei (%),[3],20%
same,Population Healthy Nuclei (%),[3],61%
same,Population Hoechst High Intensity Objects (%),[3],5%
same,Population Membrane Permeable-Phenotype (%),[3],59%
same,Population Mitochondria Different-Phenotype (%),[3],13%
same,Population Mitotic Cells (%),[3],38%
same,Population Normal (%),[3],94%
same,Population Pyknosed Nuclei (%),[3],18%
same,Population Tubulin-Different-Phenotype (%),[3],93%
same,Total Cell Count,[3],76
same,Population Apoptotic (%),[4],25%
same,Population Fragmented Nuclei (%),[4],10%
same,Population Healthy Nuclei (%),[4],74%
same,Population Hoechst High Intensity Objects (%),[4],12%
same,Population Membrane Permeable-Phenotype (%),[4],40%
same,Population Mitochondria Different-Phenotype (%),[4],97%
same,Population Mitotic Cells (%),[4],75%
same,Population Normal (%),[4],87%
same,Population Pyknosed Nuclei (%),[4],16%
same,Population Tubulin-Different-Phenotype (%),[4],100%
same,Total Cell Count,[4],70
same,Population Apoptotic (%),[5],53%
same,Population Fragmented Nuclei (%),[5],22%
same,Population Healthy Nuclei (%),[5],56%
same,Population Hoechst High Intensity Objects (%),[5],3%
same,Population Membrane Permeable-Phenotype (%),[5],28%
same,Population Mitochondria Different-Phenotype (%),[5],14%
same,Population Mitotic Cells (%),[5],46%
same,Population Normal (%),[5],96%
same,Population Pyknosed Nuclei (%),[5],20%
same,Population Tubulin-Different-Phenotype (%),[5],62%
same,Total Cell Count,[5],64
same,Population Apoptotic (%),[6],100%
same,Population Fragmented Nuclei (%),[6],18%
same,Population Healthy Nuclei (%),[6],72%
same,Population Hoechst High Intensity Objects (%),[6],8%
same,Population Membrane Permeable-Phenotype (%),[6],10%
same,Population Mitochondria Different-Phenotype (%),[6],40%
same,Population Mitotic Cells (%),[6],0%
same,Population Normal (%),[6],91%
same,Population Pyknosed Nuclei (%),[6],9%
same,Population Tubulin-Different-Phenotype (%),[6],55%
same,Total Cell Count,[6],65
same,Population Apoptotic (%),[7],77%
same,Population Fragmented Nuclei (%),[7],41%
same,Population Healthy Nuclei (%),[7],46%
same,Population Hoechst High Intensity Objects (%),[7],7%
same,Population Membrane Permeable-Phenotype (%),[7],38%
same,Population Mitochondria Different-Phenotype (%),[7],50%
same,Population Mitotic Cells (%),[7],22%
same,Population Normal (%),[7],92%
same,Population Pyknosed Nuclei (%),[7],12%
same,Population Tubulin-Different-Phenotype (%),[7],97%
same,Total Cell Count,[7],79
same,Population Apoptotic (%),[8],100%
same,Population Fragmented Nuclei (%),[8],17%
same,Population Healthy Nuclei (%),[8],73%
same,Population Hoechst High Intensity Objects (%),[8],8%
same,Population Membrane Permeable-Phenotype (%),[8],84%
same,Population Mitochondria Different-Phenotype (%),[8],100%
same,Population Mitotic Cells (%),[8],0%
same,Population Normal (%),[8],91%
same,Population Pyknosed Nuclei (%),[8],9%
same,Population Tubulin-Different-Phenotype (%),[8],100%
same,Total Cell Count,[8],71
same,Population Apoptotic (%),[9],61%
same,Population Fragmented Nuclei (%),[9],30%
same,Population Healthy Nuclei (%),[9],48%
same,Population Hoechst High Intensity Objects (%),[9],11%
same,Population Membrane Permeable-Phenotype (%),[9],17%
same,Population Mitochondria Different-Phenotype (%),[9],13%
same,Population Mitotic Cells (%),[9],38%
same,Population Normal (%),[9],88%
same,Population Pyknosed Nuclei (%),[9],21%
same,Population Tubulin-Different-Phenotype (%),[9],65%
same,Total Cell Count,[9],68
same,Population Apoptotic (%),[10],50%
same,Population Fragmented Nuclei (%),[10],16%
same,Population Healthy Nuclei (%),[10],80%
same,Population Hoechst High Intensity Objects (%),[10],17%
same,Population Membrane Permeable-Phenotype (%),[10],27%
same,Population Mitochondria Different-Phenotype (%),[10],15%
same,Population Mitotic Cells (%),[10],50%
same,Population Normal (%),[10],82%
same,Population Pyknosed Nuclei (%),[10],2%
same,Population Tubulin-Different-Phenotype (%),[10],81%
same,Total Cell Count,[10],88
same,Population Apoptotic (%),[11],66%
same,Population Fragmented Nuclei (%),[11],40%
same,Population Healthy Nuclei (%),[11],37%
same,Population Hoechst High Intensity Objects (%),[11],11%
same,Population Membrane Permeable-Phenotype (%),[11],16%
same,Population Mitochondria Different-Phenotype (%),[11],76%
same,Population Mitotic Cells (%),[11],33%
same,Population Normal (%),[11],88%
same,Population Pyknosed Nuclei (%),[11],22%
same,Population Tubulin-Different-Phenotype (%),[11],100%
same,Total Cell Count,[11],76
same,Population Apoptotic (%),[12],50%
same,Population Fragmented Nuclei (%),[12],21%
same,Population Healthy Nuclei (%),[12],72%
same,Population Hoechst High Intensity Objects (%),[12],8%
same,Population Membrane Permeable-Phenotype (%),[12],25%
same,Population Mitochondria Different-Phenotype (%),[12],52%
same,Population Mitotic Cells (%),[12],50%
same,Population Normal (%),[12],91%
same,Population Pyknosed Nuclei (%),[12],6%
same,Population Tubulin-Different-Phenotype (%),[12],95%
same,Total Cell Count,[12],72
